The record followed here is ChEMBL document CHEMBL1212879, “Synthesis and T-type calcium channel blocking activity of novel diphenylpiperazine compounds, and evaluation of in vivo analgesic activity” (Bioorg Med Chem, 2010).

Assay [1] addresses Voltage-dependent N-type calcium channel subunit alpha-1B (Homo sapiens) (UniProt Q00975). Briefly: Inhibition of N-type Alpha-1B channel expressed in HEK293 cells by whole-cell patch-clamp method. In kind it is cell-based. Further details: concentration or dose not given beside the values. The note with it: concentration not given here.
Assay [2] deals with T1, Voltage-dependent T-type calcium channel subunit alpha-1G (Homo sapiens, UniProt O43497). The assay is described as follows: Inhibition of T-type alpha1G channel expressed in HEK293 cells by whole-cell patch-clamp method. In kind it is cell-based. Put shortly: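 HEK293 cells stably expressing α1G (Cav3.1); whole-cell patch clamp. External solution in mM: 140 NaCl, 2 CaCl2, 10 Hepes, 10 glucose, pH 7.4.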
For orientation: The patch-clamp technique gives a direct electrical read-out from membranes.

Assay [3] deals with Rattus norvegicus. The assay is described as follows: Analgesic activity against formalin-induced inflammatory pain in rat assessed as reduction of pain behavior time at 60 µg/ 10 ul, sc administered after 10 mins at 5 mins intervals (reference value: 47.05 +/- 8.53 seconds). In kind it is functional.
For assay [4], the system named is Rattus norvegicus. Briefly: Antinociceptive activity against von Frey hair mechanically stimulated neuropathic pain in rat assessed as withdrawal threshold at 60 mg/kg, ip administered 2 weeks after surgery. In kind it is functional, organism-based. The arrangement: dose 60 mg/kg. Put shortly:
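Tail nerve injury rats (unilateral caudal trunk transection between S1 and S2 under enflurane) received a baseline test 2 weeks post-injury. They were then dosed at 60 mg/kg ip in methyl pyrrolidone/Tween 80/saline (1:1:8). Tail withdrawal to von Frey filaments was retested at 1, 3, 5 and 24 h. Versus baseline by one-way repeated-measures ANOVA with Bonferroni t-test.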

In assay [5] the test system is Rattus norvegicus. The assay is described as follows: Anti-cold allodynic activity in rat assessed as tail withdrawal latency at 60 mg/kg, ip measured within cut-off time of 15 seconds for up to 24 hrs. In kind it is functional, organism-based. The arrangement: dose 60 mg/kg. Put shortly:
(§1)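 At 2 weeks, after a baseline test, 60 mg/kg was given ip in methyl pyrrolidone/Tween 80/saline (1:1:8). Tail withdrawal latency to 4 °C (cold) or 40 °C (warm) water immersion was read at 1, 3, 5 and 24 h, with a 15 s cut-off. Versus baseline by repeated-measures ANOVA with Bonferroni t-test.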

Assay [6] concerns Rattus norvegicus. The assay is described as follows: Anti-warm allodynic activity in rat assessed as tail withdrawal latency at 60 mg/kg, ip measured within cut-off time of 15 seconds for up to 24 hrs. In kind it is functional, organism-based. Further details: dose 60 mg/kg. Put shortly: as §1
Assay [7] concerns Rattus norvegicus. Briefly: Analgesic activity against formalin-induced inflammatory pain in rat assessed as reduction of time spent on paw licking, shaking or biting at 60 ug, sc administered after 50 mins at 5 mins intervals. The note with it: route subcutaneous.
The target in assay [8] is T1, Voltage-dependent T-type calcium channel subunit alpha-1G. The assay is described as follows: Inhibition of T-type Cav3.1 channel.
In assay [9] the target is Voltage-dependent T-type calcium channel subunit alpha-1H (Homo sapiens, UniProt O95180). Briefly: Inhibition of T-type Cav3.2 channel.
Assay [10] has as its target Voltage-dependent T-type calcium channel subunit alpha-1I (Homo sapiens, UniProt Q9P0X4). The assay is described as follows: Inhibition of T-type Cav3.3 channel.
In assay [11] the target is Voltage-dependent N-type calcium channel subunit alpha-1B (Homo sapiens) (UniProt Q00975). The assay is described as follows: Inhibition of N-type Alpha-1B channel expressed in HEK293 cells at 10 uM by whole-cell patch-clamp method. It counts as cell-based.
The subject of assay [12] is Rattus norvegicus. The assay is described as follows: Analgesic activity against formalin-induced inflammatory pain in rat assessed as reduction of time spent on paw licking, shaking, biting at 60 ug, sc administered after 50 mins at 5 mins intervals(reference value: 334.21 +/- 51.10 seconds). Conditions: route subcutaneous.
A short description of assay [13]: Inhibition of T-type Cav3 channel. Put shortly:
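Whole-cell patch clamp on HEK293 cells stably expressing Cav3.1 (α1G). External solution was 140 mM NaCl, 2 mM CaCl2, 10 mM Hepes and 10 mM glucose, pH 7.4. Currents were evoked every 15 s by a 50 ms depolarizing voltage step.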

Assay [14] in a line: Inhibition of L-type calcium channel.

The source made the active and inactive calls.

T1 sequence (O43497 whole entry): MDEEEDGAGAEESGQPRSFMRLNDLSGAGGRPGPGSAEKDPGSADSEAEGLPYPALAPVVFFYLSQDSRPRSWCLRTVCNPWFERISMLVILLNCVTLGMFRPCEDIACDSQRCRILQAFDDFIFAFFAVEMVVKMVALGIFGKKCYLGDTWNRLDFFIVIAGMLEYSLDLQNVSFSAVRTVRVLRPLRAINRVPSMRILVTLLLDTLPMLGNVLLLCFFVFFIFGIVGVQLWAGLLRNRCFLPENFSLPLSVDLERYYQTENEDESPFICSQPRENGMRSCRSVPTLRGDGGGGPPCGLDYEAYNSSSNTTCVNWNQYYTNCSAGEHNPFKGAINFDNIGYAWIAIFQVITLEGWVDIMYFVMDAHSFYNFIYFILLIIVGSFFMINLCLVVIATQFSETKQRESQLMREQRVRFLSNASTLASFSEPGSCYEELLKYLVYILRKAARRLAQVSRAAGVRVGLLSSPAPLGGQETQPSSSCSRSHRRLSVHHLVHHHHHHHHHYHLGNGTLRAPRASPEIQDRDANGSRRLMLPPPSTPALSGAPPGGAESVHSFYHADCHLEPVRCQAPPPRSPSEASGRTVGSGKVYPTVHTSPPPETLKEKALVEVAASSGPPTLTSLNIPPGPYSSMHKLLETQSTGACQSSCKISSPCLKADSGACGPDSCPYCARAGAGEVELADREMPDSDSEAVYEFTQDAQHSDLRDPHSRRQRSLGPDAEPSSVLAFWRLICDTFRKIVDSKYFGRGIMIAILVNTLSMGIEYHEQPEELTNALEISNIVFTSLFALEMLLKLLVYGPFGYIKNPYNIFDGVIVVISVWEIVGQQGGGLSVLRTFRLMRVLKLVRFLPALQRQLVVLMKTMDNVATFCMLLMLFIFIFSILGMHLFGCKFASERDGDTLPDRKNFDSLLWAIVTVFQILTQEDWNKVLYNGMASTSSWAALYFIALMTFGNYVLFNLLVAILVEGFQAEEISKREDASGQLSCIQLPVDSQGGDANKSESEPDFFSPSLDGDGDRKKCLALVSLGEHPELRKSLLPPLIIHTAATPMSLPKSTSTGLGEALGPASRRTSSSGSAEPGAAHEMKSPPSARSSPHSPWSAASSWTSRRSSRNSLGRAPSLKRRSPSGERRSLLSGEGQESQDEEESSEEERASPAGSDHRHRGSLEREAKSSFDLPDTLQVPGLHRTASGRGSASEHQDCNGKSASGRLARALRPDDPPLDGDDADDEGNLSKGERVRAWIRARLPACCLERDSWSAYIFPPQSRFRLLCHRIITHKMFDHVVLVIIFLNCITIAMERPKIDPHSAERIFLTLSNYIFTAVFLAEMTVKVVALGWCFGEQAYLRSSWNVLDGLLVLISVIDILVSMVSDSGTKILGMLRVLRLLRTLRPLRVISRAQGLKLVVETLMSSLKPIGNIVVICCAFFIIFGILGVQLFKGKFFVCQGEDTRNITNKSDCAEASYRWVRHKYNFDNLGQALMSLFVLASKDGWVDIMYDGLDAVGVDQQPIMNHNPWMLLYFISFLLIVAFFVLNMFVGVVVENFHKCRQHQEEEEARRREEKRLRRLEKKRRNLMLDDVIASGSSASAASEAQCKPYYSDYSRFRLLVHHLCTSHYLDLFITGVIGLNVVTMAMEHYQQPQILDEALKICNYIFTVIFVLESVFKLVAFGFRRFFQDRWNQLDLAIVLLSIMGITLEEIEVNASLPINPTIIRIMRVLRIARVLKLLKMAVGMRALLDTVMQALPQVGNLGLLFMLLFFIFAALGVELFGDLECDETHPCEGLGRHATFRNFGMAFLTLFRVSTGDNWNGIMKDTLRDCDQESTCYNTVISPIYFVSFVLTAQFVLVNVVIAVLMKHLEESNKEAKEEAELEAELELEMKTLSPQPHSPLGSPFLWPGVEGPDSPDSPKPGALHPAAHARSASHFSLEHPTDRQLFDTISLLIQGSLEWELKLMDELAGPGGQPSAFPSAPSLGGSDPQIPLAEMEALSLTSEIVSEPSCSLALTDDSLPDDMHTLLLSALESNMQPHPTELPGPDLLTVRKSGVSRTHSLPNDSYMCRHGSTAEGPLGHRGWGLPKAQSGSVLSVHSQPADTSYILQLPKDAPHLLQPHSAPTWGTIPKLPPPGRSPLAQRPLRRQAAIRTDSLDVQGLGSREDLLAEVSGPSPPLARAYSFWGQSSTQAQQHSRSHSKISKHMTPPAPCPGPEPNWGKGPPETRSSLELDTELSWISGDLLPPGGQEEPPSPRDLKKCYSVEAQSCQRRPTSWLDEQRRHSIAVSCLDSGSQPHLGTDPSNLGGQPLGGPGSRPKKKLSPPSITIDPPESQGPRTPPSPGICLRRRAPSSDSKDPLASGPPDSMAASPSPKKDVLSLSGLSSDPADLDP
Voltage-dependent N-type calcium channel subunit alpha-1B (Homo sapiens), sequence (Q00975 whole entry, looked up): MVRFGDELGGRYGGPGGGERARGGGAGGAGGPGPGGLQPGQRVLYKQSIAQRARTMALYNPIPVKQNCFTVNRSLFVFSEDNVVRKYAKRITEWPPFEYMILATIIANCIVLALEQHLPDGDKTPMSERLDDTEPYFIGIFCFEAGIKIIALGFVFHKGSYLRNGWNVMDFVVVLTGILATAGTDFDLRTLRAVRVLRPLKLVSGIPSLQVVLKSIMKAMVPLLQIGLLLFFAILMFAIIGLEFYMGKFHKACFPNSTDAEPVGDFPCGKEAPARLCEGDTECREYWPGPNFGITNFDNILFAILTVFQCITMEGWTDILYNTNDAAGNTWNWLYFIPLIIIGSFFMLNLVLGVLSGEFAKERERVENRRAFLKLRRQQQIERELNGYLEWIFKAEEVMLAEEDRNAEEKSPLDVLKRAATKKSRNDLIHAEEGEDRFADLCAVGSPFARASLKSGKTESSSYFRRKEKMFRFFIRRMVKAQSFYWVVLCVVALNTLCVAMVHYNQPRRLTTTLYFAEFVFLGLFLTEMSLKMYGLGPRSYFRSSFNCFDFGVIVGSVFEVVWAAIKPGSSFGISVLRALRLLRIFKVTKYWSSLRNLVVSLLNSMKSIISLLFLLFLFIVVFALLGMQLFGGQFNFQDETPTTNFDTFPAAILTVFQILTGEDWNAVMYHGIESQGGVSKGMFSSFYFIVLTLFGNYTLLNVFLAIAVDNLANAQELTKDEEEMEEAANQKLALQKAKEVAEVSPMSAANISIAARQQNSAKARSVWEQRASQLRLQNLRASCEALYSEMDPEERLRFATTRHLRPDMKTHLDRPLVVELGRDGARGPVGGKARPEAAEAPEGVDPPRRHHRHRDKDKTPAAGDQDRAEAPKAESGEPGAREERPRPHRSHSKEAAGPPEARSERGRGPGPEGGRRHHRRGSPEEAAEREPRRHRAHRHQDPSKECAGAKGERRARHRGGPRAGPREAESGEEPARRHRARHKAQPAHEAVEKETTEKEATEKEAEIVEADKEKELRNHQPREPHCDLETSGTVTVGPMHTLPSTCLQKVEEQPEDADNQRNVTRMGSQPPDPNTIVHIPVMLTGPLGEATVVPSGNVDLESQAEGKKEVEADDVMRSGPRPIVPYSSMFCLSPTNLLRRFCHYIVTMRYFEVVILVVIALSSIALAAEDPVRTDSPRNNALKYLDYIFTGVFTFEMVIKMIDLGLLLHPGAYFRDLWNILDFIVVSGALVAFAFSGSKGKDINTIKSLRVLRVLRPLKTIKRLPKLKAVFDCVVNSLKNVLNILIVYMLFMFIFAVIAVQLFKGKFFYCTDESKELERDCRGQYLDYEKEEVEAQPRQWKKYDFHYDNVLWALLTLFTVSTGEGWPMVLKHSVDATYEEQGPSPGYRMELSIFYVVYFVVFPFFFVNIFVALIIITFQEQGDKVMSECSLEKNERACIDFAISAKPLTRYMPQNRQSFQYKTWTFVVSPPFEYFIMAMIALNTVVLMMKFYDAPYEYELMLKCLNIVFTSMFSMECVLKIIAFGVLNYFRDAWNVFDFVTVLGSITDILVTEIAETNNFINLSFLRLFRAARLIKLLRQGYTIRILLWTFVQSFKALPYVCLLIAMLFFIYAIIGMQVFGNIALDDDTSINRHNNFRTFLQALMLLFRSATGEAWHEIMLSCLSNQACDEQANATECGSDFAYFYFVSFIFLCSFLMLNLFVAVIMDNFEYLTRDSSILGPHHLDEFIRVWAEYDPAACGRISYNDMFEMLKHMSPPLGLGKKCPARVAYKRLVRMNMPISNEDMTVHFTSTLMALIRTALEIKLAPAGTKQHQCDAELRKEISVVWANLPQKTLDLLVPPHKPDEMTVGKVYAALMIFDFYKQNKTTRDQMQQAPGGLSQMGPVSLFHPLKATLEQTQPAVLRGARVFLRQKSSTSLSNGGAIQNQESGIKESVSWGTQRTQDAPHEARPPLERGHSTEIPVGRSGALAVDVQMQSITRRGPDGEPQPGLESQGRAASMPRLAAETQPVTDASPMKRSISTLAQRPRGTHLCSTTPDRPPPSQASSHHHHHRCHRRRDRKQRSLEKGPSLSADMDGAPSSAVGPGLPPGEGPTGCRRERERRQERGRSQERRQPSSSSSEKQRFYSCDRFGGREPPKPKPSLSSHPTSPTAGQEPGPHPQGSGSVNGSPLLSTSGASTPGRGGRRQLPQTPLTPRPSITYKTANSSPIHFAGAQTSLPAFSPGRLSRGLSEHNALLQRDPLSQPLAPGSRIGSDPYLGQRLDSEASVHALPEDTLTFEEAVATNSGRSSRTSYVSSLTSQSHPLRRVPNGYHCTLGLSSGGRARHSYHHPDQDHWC

As to `O=C(CCCNCc1ccccc1)N1CCN(C(c2ccccc2)c2ccc(Cl)cc2)CC1` (stereo not drawn), the inhibition (as a rule, how much of the control response was suppressed) in [1] amounted to 69.8%. Further, in assay [2], the IC50 (as a rule, the midpoint of a concentration-inhibition curve) stood at 1670 nM.
For `NCCCC(=O)N1CCN(C(c2ccccc2)c2ccc(Cl)cc2)CC1` (stereo not drawn), in assay [1], the inhibition is 10%. Further, in assay [2], the IC50 turned out to be 3710 nM. Besides, the Time in the assay with Rattus norvegicus [3] is recorded as 2.41 s; in the assay with Rattus norvegicus [7] it was 62.57 s. Further, the outcome in the assay on Rattus norvegicus [4], with Rattus norvegicus [5] and in the assay on Rattus norvegicus [6] was Active.
Regarding `CN(C)c1ccc(CNCCCC(=O)N2CCN(C(c3ccccc3)c3ccc(Cl)cc3)CC2)cc1` (stereo not drawn), in assay [1], the inhibition was 10.8%. In [2], the IC50 is 2320 nM.
Take `Fc1ccc(C(c2ccc(F)cc2)N2CCN(C/C=C/c3ccccc3)CC2)cc1` [FLUNARIZINE]: the Kd (commonly the free concentration of one partner at which half of the binding sites on the other are occupied at equilibrium, for simple one-to-one binding) in assay [8] was 530 nM; in assay [9] it was 3600 nM; in [10] it was 840 nM.
Take `CC(C)CNCCCC(=O)N1CCN(C(c2ccccc2)c2ccc(Cl)cc2)CC1` (stereo not drawn): the inhibition in assay [1] is 13.3%. The IC50 in assay [2] was 360 nM.
For `O=C(CCCNCC1CCCCC1)N1CCN(C(c2ccccc2)c2ccc(Cl)cc2)CC1` (stereo not drawn), the inhibition in assay [1] worked out at 84.9%; in assay [11], 80%. Further, in assay [2], the IC50 was 190 nM. Further, the results for the Time in the assay on Rattus norvegicus [3] and in the assay on Rattus norvegicus [12] were 1.8 s and 24.32 s, respectively. The result in the assay on Rattus norvegicus [4] was inactive. Further, the outcome in the assay on Rattus norvegicus [5] and with Rattus norvegicus [6] was Active.
For the molecule `O=C(CCCNCc1c(Cl)cccc1Cl)N1CCN(C(c2ccccc2)c2ccc(Cl)cc2)CC1` (stereo not drawn), in assay [1], the inhibition was found to be 78.4%. For the same molecule, the IC50 in assay [2] amounted to 1020 nM.
On to `NCC1(CC(=O)O)CCCCC1`, for which the outcome with Rattus norvegicus [4], in the assay with Rattus norvegicus [5] and in the assay on Rattus norvegicus [6] was Active.
Take `O=C(CCCNCc1ccc([N+](=O)[O-])cc1)N1CCN(C(c2ccccc2)c2ccc(Cl)cc2)CC1` (stereo not drawn): the results for the inhibition in assay [1] and in assay [11] were 88.8% and 80%, respectively. Also, the IC50 in assay [2] amounted to 600 nM.
In the case of `CC(C)c1ccc(CNCCCC(=O)N2CCN(C(c3ccccc3)c3ccc(Cl)cc3)CC2)cc1` (stereo not drawn), the inhibition turned out to be 80.2% in [1] and 80% in assay [11]. Further, the IC50 in assay [2] stood at 280 nM.
On to `O=c1[nH]c2ccccc2n1C1CCN(CCCC(c2ccc(F)cc2)c2ccc(F)cc2)CC1`, for which the INH in assay [13] worked out at 40 nM.
On to `CCC(CC)CNCCCC(=O)N1CCN(C(c2ccccc2)c2ccc(Cl)cc2)CC1` (stereo not drawn), for which the inhibition in assay [1] was found to be 16.8%. In addition, the IC50 in assay [2] turned out to be 1540 nM.
Consider `COc1ccc(CNCCCC(=O)N2CCN(C(c3ccccc3)c3ccc(Cl)cc3)CC2)cc1` (stereo not drawn), for which the inhibition in [1] was 49.6%. Moreover, the IC50 in assay [2] came out at 16100 nM.
In the case of `COCC(=O)O[C@]1(CCN(C)CCCc2nc3ccccc3[nH]2)CCc2cc(F)ccc2[C@@H]1C(C)C` [MIBEFRADIL], the IC50 in assay [14] turned out to be 10000 nM.
In the case of `CCNCCCC(=O)N1CCN(C(c2ccccc2)c2ccc(Cl)cc2)CC1` (stereo not drawn), the inhibition in assay [1] was found to be 20%. Besides, the IC50 in assay [2] is 420 nM.
